Here are results for 96 molecules from ChEMBL document CHEMBL4513216, “Probing the Open Global Health Chemical Diversity Library for Multistage-Active Starting Points for Next-Generation Antimalarials” (ACS Infect Dis, 2020).

A short description of the data set: Toxicity liver stage against HepG2, at 10uM. The format is cell-based. Details: test concentration 10 uM, cell line HepG2-A16-CD81EGFP. Conditions: human, HepG2-A16-CD81EGFP cells; read-out: INHIBITION
In short, it runs like this: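 Uninfected HepG2-A16-CD81EGFP cells, 3 × 10^3 per well, 1536-well, plated on prespotted compound at 10 μM final, parasite-free screening media added to match infected plates; puromycin 10 μM positive, DMSO 0.5% negative; run in parallel with 48 h PbLuc assay at 37 °C, 5% CO2; viability by CellTiter-Glo luminescence, normalized to controls.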
`CCNC(=O)COc1cc(CC)c2c(C)nn(-c3ccc(C)cc3)c2n1`: the cytotoxicity at 10 µM amounted to 0.409%.
The value for `COCCCNC(=O)Cc1cc(-c2ccc3c(c2)OCO3)on1` was 57.7%; that for `O=C(NCc1ccc(F)cc1)NCC(O)(c1ccco1)C1CC1` (stereo unspecified) was -115%; that for `N#Cc1ccc(OC2CCN(C(=O)Cc3cccs3)CC2)nc1` was 1.96%.
For the molecule `CS(=O)(=O)N1CCCC1CS(=O)(=O)c1ccccc1` (stereo unspecified), the cytotoxicity at 10 µM was found to be 1.01%.
`O=C([C@@H]1COC[C@H]2CN(CC3CCCC3)C[C@H]21)N1CCOCC1`: the cytotoxicity at 10 µM came out at 14.9%.
As to `CC(=O)NCC(=O)N1Cc2cc(C#N)ccc2C1c1cnco1` (stereo unspecified), the cytotoxicity at 10 µM worked out at 1.06%.
Consider `Cc1nc(CN2CCc3nc(N4CCCC4)nc(NC(C)C)c3C2)cs1`, for which the cytotoxicity at 10 µM was 2.72%.
In the case of `CC(C)N1CCc2ncn(C)c2C1C(=O)NCCN1CCCC1` (stereo unspecified), the cytotoxicity at 10 µM is -0.511%.
The same measure for `Cc1cnc(N2CCc3c(CN(C)Cc4ccco4)cncc3C2)nc1`: 4.15%.
For `c1cc(CN2CC[C@H]3C[C@H](c4nc(C5CC5)cs4)O[C@@H]3C2)ccn1`, the cytotoxicity at 10 µM was 8.81%.
As to `Cn1c(N)c2c(=O)n(C)c(-c3ccc(Cl)cc3Cl)cc2c(C#N)c1=O`, the cytotoxicity at 10 µM was -5.43%.
The value for `Cc1cc(NC(=O)C(C)Cn2cc(Br)cn2)no1` (stereo unspecified) was -2.04%.
The same measure for `O=C1CNc2ncnc(Nc3cnn(Cc4ccc(F)cc4)c3)c2N1`: 6.85%.
`Clc1cccc(-n2cnnn2)c1N1CCCCC1`: the cytotoxicity at 10 µM was found to be 17.4%.
Consider `CN(C)c1cc(C2CCCN(C(=O)c3noc4c3CCCC4)C2)ccn1` (stereo unspecified), for which the cytotoxicity at 10 µM was -12.3%.
The same measure for `CN1CCCC(c2cncc(-c3cccc(C(F)(F)F)c3)n2)C1` (stereo unspecified): 8.92%; for `COCc1ccc(C(=O)N2CCC(c3cc4nccnc4[nH]3)CC2)cc1`: -39%; for `O=C(NC(c1ccc(Cl)cc1)C(F)(F)F)c1nc(=O)[nH][nH]1` (stereo unspecified): 11.5%.
As for `O=C(c1cnc2n1CCCC2)N1CCCC1`, the cytotoxicity at 10 µM was -10.6%.
For the molecule `Cc1cccc(C)c1OCCCN1CCN(CC2CCCO2)CC1` (stereo unspecified), the cytotoxicity at 10 µM amounted to 9.09%.
On to `O=S(=O)(N1CCC(n2cccc2)CC1)N1CCCC1c1ccco1` (stereo unspecified), for which the cytotoxicity at 10 µM came to 12.7%.
The same measure for `CC(=O)NC1CCCN(c2nc3ccccc3cc2CO)C1` (stereo unspecified): -50.1%; for `CCc1noc(C(C)N2CCN(Cc3noc(C4CC4)n3)CC2)n1` (stereo unspecified): -2.13%; for `CCN(CC)CC(=O)N1CCN(CCCc2ccncc2)CC1`: -60.5%.
With `CCOCCN1CCN(CC(=O)N2CCCC2)CC1C` (stereo unspecified), the cytotoxicity at 10 µM was -3.82%.
Consider `Cc1c(NCc2cccc(C#N)c2)cccc1S(=O)(=O)NC1CC1`, for which the cytotoxicity at 10 µM turned out to be 42.5%.
The value for `CC(C)(C)c1cnc(CN2CCC(CN3CCOCC3)CC2)o1` was 3.63%.
Take `Cc1ncccc1C(=O)NCc1ccccc1CN(C)Cc1ccco1`: the cytotoxicity at 10 µM amounted to 8.35%.
As to `CN1CCN(C(CNC(=O)c2ccc(Cl)cc2F)c2cccs2)CC1` (stereo unspecified), the cytotoxicity at 10 µM turned out to be 84.6%.
For the molecule `CCc1nccn1C1CCCN(C(=O)c2ccnc(N(C)C)c2)C1` (stereo unspecified), the cytotoxicity at 10 µM is 0.795%.
`Cc1ccc(CC(=O)N2CCOCC2c2c(C)n[nH]c2C)cc1` (stereo unspecified): the cytotoxicity at 10 µM came out at 5.12%.
As to `Cn1c(CCNc2nccnc2C#N)nc2ccc(F)cc21`, the cytotoxicity at 10 µM was -6.92%.
The same measure for `O=C(C[S+]([O-])Cc1ccc(F)cc1Cl)NC1CCCC1` (stereo unspecified): 9.5%; for `Cc1cc(SC(C)(C)C)ccc1NC(C)C(=O)NC(N)=O` (stereo unspecified): -5.36%; for `Cn1c2ncccc2c(=O)n1CC(=O)NCCC1=CCCCC1`: 19%.
Turning to `CC1CN(C)CCN1C(=O)c1ccc(-n2cnnc2)cc1` (stereo unspecified), the cytotoxicity at 10 µM was found to be 2.84%.
In the case of `CC(NCC(N)=O)c1c(F)cccc1Cl` (stereo unspecified), the cytotoxicity at 10 µM was -0.725%.
Take `Cc1nc(C)c(C(=O)N2CCN(CCOc3ccccc3C)CC2)o1`: the cytotoxicity at 10 µM amounted to 1.72%.
For `O=C(NCCCc1nc(=O)[nH][nH]1)c1ccc(Cl)cn1`, the cytotoxicity at 10 µM was -47.6%.
For the molecule `CO[C@H]1CN(C(=O)OC(C)(C)C)CC1NCc1ccoc1` (stereo partly specified), the cytotoxicity at 10 µM is -51.8%.
On to `CCO[C@H]1CC[C@H]2[C@H]1OCCN2C(=O)c1nn(C)c2ccccc12`, for which the cytotoxicity at 10 µM came out at 7.28%.
For the molecule `Cc1cc(C(=O)N2CCc3nc(N4CCCC4)nc(C)c3CC2)c(C)o1`, the cytotoxicity at 10 µM is -108%.
Consider `Cc1ncccc1NC(=O)c1nc2c(n1C)CCN(C(=O)C1CC1)C2`, for which the cytotoxicity at 10 µM was -99.6%.
With `CCNc1nc2c(s1)C(=O)CN(C(=O)NCc1ccccc1)C2`, the cytotoxicity at 10 µM was determined as 59.1%.
As to `CN(Cc1ccncc1)CC1CCCN(CCc2ccc(Cl)cc2)C1` (stereo unspecified), the cytotoxicity at 10 µM stood at 1.06%.
Turning to `COCCN(Cc1ccc(C)cc1)CC1CCOC1` (stereo unspecified), the cytotoxicity at 10 µM is -9.06%.
Consider `COc1ncc(-c2nccn2C(C)CCn2cccn2)cn1` (stereo unspecified), for which the cytotoxicity at 10 µM is 0.728%.
With `Cc1ccc2[nH]c(CNC(=O)C3CC4(CCNCC4)CN3C)nc2c1C` (stereo unspecified), the cytotoxicity at 10 µM is -9.66%.
As to `CCC(C)Oc1ccc(CNCCc2c[nH]cn2)cc1Cl` (stereo unspecified), the cytotoxicity at 10 µM came out at 1.09%.
With `Cc1n[nH]c(C)c1CCCNCc1cn(CCC(N)=O)c2ccccc12`, the cytotoxicity at 10 µM amounted to 8.45%.
On to `CC(c1cccs1)N(C)Cc1cnc(-c2ccccn2)nc1` (stereo unspecified), for which the cytotoxicity at 10 µM was -6.3%.
The value for `Cc1cccn2c(CNC(C)CCc3ccc(O)cc3)cnc12` (stereo unspecified) was 1.95%; that for `O=C(N1CCOCC1)N1CCc2[nH]nc(COc3cccc(Cl)c3)c2C1` was -42.2%.
For the molecule `CN(C)Cc1csc(-c2nccn2Cc2ccsc2)c1`, the cytotoxicity at 10 µM is -2.47%.
Regarding `Cc1nc2ccc(CN3CC4(CCOC4)CCC3=O)cc2[nH]1` (stereo unspecified), the cytotoxicity at 10 µM worked out at 11.7%.
In the case of `COc1ccc(OC2CCN(C(=O)C3CCCN(C)C3)CC2)cc1` (stereo unspecified), the cytotoxicity at 10 µM was -59.6%.
The same measure for `CC1=CC(C)(C)N(CN2C(=O)c3ccccc3C2=O)c2ccc(C)cc21`: -3.49%; for `Cc1sc2nc(CCN)nc(N3CCN(S(C)(=O)=O)CC3)c2c1C`: -32%; for `CC(c1cccnc1)N(C)Cc1cc(O)c2cc(F)ccc2n1` (stereo unspecified): 10.8%.
For the molecule `CCCc1nc(NCc2c(C)nn(CCC)c2C)c2cnn(C)c2n1`, the cytotoxicity at 10 µM was 9.66%.
For the molecule `N[C@H]1CCCN(S(=O)(=O)c2ccc(C(=O)NCC(F)F)cc2)C1`, the cytotoxicity at 10 µM was -0.566%.
As for `Cc1ccnc(CC(C)N(C)c2cc(CN)nc(C)n2)c1` (stereo unspecified), the cytotoxicity at 10 µM was -48.9%.
Regarding `O=C(Nc1nncs1)N1CCC(CCO)CC1`, the cytotoxicity at 10 µM was -2.48%.
Take `Cc1nnsc1C(=O)NCc1cccnc1N1CCCC(O)C1` (stereo unspecified): the cytotoxicity at 10 µM was found to be 1.91%.
`CC(Cc1cncs1)Nc1ncnc2cccc(F)c12` (stereo unspecified): the cytotoxicity at 10 µM was determined as 17.5%.
For `CN(CCc1ccccn1)C(=O)c1cn2c(n1)CNCC2`, the cytotoxicity at 10 µM was -43.5%.
Consider `Cc1ccc(Sc2ccc(CN3CCC4(CC3)NCCNC4=O)o2)cc1`, for which the cytotoxicity at 10 µM is -6.71%.
With `Cc1ccccc1N1CCN(c2cc(N(C)C)ncn2)C(C)C1` (stereo unspecified), the cytotoxicity at 10 µM was determined as 19.7%.
The value for `COc1ccc2cc(C3CN(C(=O)C4CCOCC4)CCO3)ccc2c1` (stereo unspecified) was -8.68%; that for `CN(Cc1noc(C(C)(C)C)n1)C1CCCN(c2cccnn2)C1` (stereo unspecified) was -7.96%; that for `CC(O)CN1CCN(C(=O)c2cc3ccccc3n2C)CC1` (stereo unspecified) was 2.99%.
Consider `CCN(CC1CCOC1)C(=O)c1ccc(N2CCOCC2)c(F)c1` (stereo unspecified), for which the cytotoxicity at 10 µM is -2.45%.
For `CCc1nc(CN(C(C)=O)C2CCN(CCc3ccncc3)C2)no1` (stereo unspecified), the cytotoxicity at 10 µM was -22.3%.
On to `COc1cc(C(=O)N2CCCS2(=O)=O)ccc1OC(C)C`, for which the cytotoxicity at 10 µM was -17.6%.
The same measure for `Clc1ccc(OCCCN2CCOC(Cn3cncn3)C2)cc1` (stereo unspecified): -10%; for `COC(=O)c1cccn1C1CCN(Cc2cnc3ccccn23)CC1`: -8.86%; for `Cc1nn(CC(C)C)c(N(C)C)c1CNCc1cc2ccccc2[nH]1`: -2.77%.
Regarding `Cc1noc(C(C)C)c1C(=O)NCCCN1CCCC1`, the cytotoxicity at 10 µM is -13.5%.
On to `Cn1cc(CC(=O)N2CCC(Nc3cccnn3)CC2)c2ccccc21`, for which the cytotoxicity at 10 µM is -9.24%.
Consider `CCNCc1ccc(OCc2ccc3c(c2)OCCO3)cc1`, for which the cytotoxicity at 10 µM is 2.44%.
In the case of `CCC(=O)N1CCC2(CC1)COCCN2Cc1ccc(F)cc1`, the cytotoxicity at 10 µM was -76.5%.
For the molecule `O=C(NCc1ccco1)[C@@H]1CCO[C@@H]2CCN(CC3CC3)C[C@@H]21`, the cytotoxicity at 10 µM is -78.7%.
Take `Cn1cc(N2CCC3(CCCN(Cc4ccc(F)cc4)C3)C2=O)cn1` (stereo unspecified): the cytotoxicity at 10 µM was -73.4%.
`CCN1CCC2(C1)CN(S(=O)(=O)c1cn(C)cn1)C2`: the cytotoxicity at 10 µM is -109%.
With `c1ccc(-c2ncc3c(n2)C2(CCN(CC4CC4)C2)COC3)cc1` (stereo unspecified), the cytotoxicity at 10 µM was determined as 0.975%.
The value for `CO[C@@H]1CC[C@H]2[C@H]1OCCN2C(=O)c1ccc(C)nc1` was -143%; that for `O=C([C@H]1CCCO1)N1CCCC2(COCCN(c3ccccc3)C2)C1` (stereo partly specified) was 13.9%.
In the case of `CC(C)NC(=O)C1(CC2CC(c3ccc(F)cc3)=NO2)CCNCC1` (stereo unspecified), the cytotoxicity at 10 µM is -8.54%.
The same measure for `O=C(c1cc[nH]n1)N1CCc2onc(COc3cccnc3)c2C1`: -70.3%; for `O=C(CCC1CCCC1)NCCn1nc(C2CCNC2)c2nccnc21` (stereo unspecified): 6.28%; for `CC(=O)N1CCCCCC1C1CCN(Cc2nnc(C(C)(C)C)o2)CC1` (stereo unspecified): -42.3%.
The value for `CN(C)C1CCC2(CCN(Cc3nccn3C)CC2)c2ccccc21` (stereo unspecified) was 5.64%.
As for `Cc1cccc(N2CC[C@@H]3CN(Cc4csc(C)n4)CCO[C@@H]3C2)n1`, the cytotoxicity at 10 µM is -4.51%.
`CC(C)Cn1cc2nc(N3CCC(O)CC3)[nH]cc-2c1=O`: the cytotoxicity at 10 µM came to 5.92%.
With `COCCN1C[C@@H]2CC[C@H]1CN(C(=O)c1ccc(Cl)cc1)C2`, the cytotoxicity at 10 µM is -8.03%.
